# High-throughput results deposited in PubChem by several laboratories.
# KCNQ1 pot – potentiators or activators of human KCNQ1 potassium channel. AID 2648. P51787. hit rate 0.35% among 310,000. CHO-K1 KCNQ1, thallium flux FluxOR fluorescence; hits give high values. B-score at 10 µM;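 active = fluorescence ratio B-score, a plate-corrected score, at least three library SD, with initial intensity B-score within 5 SD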
#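 assay system = CHO-K1 cells stably expressing KCNQ1 | medium = assay buffer, equal DMSO in all wells | timing = 37 °C overnight plating, 90-min dark dye load, 20-min compound pretreatment | measured by = kinetic FluxOR thallium fluorescence, 10-s 1-Hz baseline, 110-s post-stimulus read | measure = fluorescence change relative to baseline, converted to B score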
# KCNK3 block – human KCNK3 channel inhibition, primary screen; hit rate 0.84% among 340,000; O14649; CHO-KCNK3 thallium flux, FluxOR fluorescence; hits give low values; B-score at 10 µM;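 active = B-score under library mean minus 4 SD, starting fluorescence ratio at most library mean plus 5 SD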;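 note: more negative B-score means stronger inhibition of thallium flux through KCNK3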
# Cl transport mod – KCC2 (human) Cl- transport modulation | AID 1456 | hit rate 2.2% among 190,000 | B-score of Tl+ flux slope (higher = more flux/activation; lower = inhibition) at 10 µM | KCC2 cells, thallium flux FluoZin-2 fluorescence;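 active = thallium flux slope and its plate-corrected score both differing from the plate sample mean at a set confidence after two filtering rounds, in either direction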;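 note: slope of fluorescence scaled to starting intensity during 10 to 20 s after thallium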
# KCNK9 inh – inhibitors of human KCNK9 two-pore domain potassium channel; HEK293 KCNK9, FluxOR thallium flux fluorescence; hits give low values; B-score at 10 µM; hit rate 1.2% among 310,000;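 active = ratio B-score over 3 SD below the library mean, with starting fluorescence within 5 SD of its mean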;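 note: negative B-score means less thallium flux so channel inhibition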
# KCNQ1 block – blocks the human KCNQ1 potassium channel; P51787; CHO-K1 KCNQ1, FluxOR thallium flux fluorescence; hits give high values; B-score at 10 µM; hit rate 1.3% among 310,000;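 active = compounds whose thallium flux B-score, printed positive for inhibition, exceeds three library SD while starting fluorescence stays within three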;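 note: channel opened by potassium depolarization with thallium stimulus after 20 min compound exposure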
# hERG rescue – hERG (human) protection from proarrhythmic block; activation (rescue from dofetilide block), less the hit threshold, % at 10 µM; Q12809; CHO-hERG, FluxOR thallium flux, dofetilide IC70 present; hit rate 0.51% among 310,000;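 active = activation above the mean of controls blocked by dofetilide plus 5 SD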;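 note: thallium influx through hERG after potassium depolarization seen as dye fluorescence rise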
# KCC2 secondary – KCC2 (human) modulation, secondary assay; hit rate 15% among 3,700; normalised thallium flux (F/F0 slope) at 10 µM; HEK293-KCC2, thallium flux, FluoZin2 fluorescence; hits give high values; shares compounds with Cl transport mod;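 active = thallium flux slope above the same plate's solvent-only control mean plus 3 SD; inconclusive = the two replicate wells disagree; inactive = no significant difference from solvent-only control wells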
# KCC2 bumet counter – thallium flux persisting under bumetanide in KCC2 cells, counter-screen secondary assay | shares compounds with Cl transport mod | HEK293-KCC2 + bumetanide/ouabain, thallium flux FluoZin2; hits give high values | normalized thallium flux at 10 µM | hit rate 49% among 3,700 | AID 1714;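 active = thallium entry rate above the same plate's blocked-transporter control wells by more than 3 SD; inconclusive = the two repeat wells disagree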;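 note: raw slope of fluorescence over initial fluorescence between 10 and 20 s after thallium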
# KCC2 sec2 – confirmation of human KCC2 transport modulators | shares compounds with Cl transport mod | HEK293-KCC2, thallium flux FluoZin2 fluorescence; actives lie on both sides; F/F0 rise rate, 10–20 s post-thallium | normalized thallium flux at 10 µM | hit rate 23% among 3,700 | AID 1715;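 active = thallium flux slope more than 3 SD above or below the plate's solvent-only control mean, mostly below; inconclusive = the two repeat wells disagreed; inactive = no significant shift from solvent-only controls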;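 note: raw slope with 0.1% DMSO as baseline and bumetanide as block control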
# HEK counter1 – counter-screen for KCC2 modulators: effect in parental HEK293 cells. shares compounds with Cl transport mod. thallium flux rate (normalised fluorescence) at 10 µM. hit rate 46% among 3,700. thallium flux FluoZin2, ouabain; baseline-ratio fluorescence slope, 10–20 s after thallium;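 active = thallium flux rate significantly above the same plate's solvent-only control wells, beyond their mean plus 3 SD; inconclusive = the two replicate wells gave conflicting results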
# KCC2 retest ouab – modulates human KCC2 on retest with ouabain; shares compounds with Cl transport mod; HEK293-KCC2, thallium flux FluoZin2 fluorescence; bidirectional: low = inhibitor, high = activator; raw Tl+ flux slope (below DMSO = inhibition, above = activation) at 10 µM; hit rate 48% among 3,700; AID 1717;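 active = thallium flux slope beyond 3 SD from same-plate DMSO control mean in most replicates, usually higher, sometimes lower; inconclusive = repeat tests gave conflicting results; inactive = no significant difference from controls in most replicates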;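 note: slope of initial-normalized fluorescence between seconds 10 and 20 after thallium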
# HEK counter2 – acts in parental HEK cells, second KCC2 counter-screen; shares compounds with Cl transport mod; HEK293 parental, thallium flux FluoZin-2 fluorescence slope; thallium flux slope at 10 µM; hit rate 33% among 3,700; AID 1718;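 active = thallium flux slope above the same plate's solvent-control mean plus 3 SD in both duplicate wells; inconclusive = duplicate wells that disagreed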;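 note: run without ouabain in cells lacking the KCC2 cotransporter; slope of fluorescence scaled to its starting value between 10 and 20 s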
# Active calls of the source: *; i = inactive; ? = inconclusive; nt = no result shown. Most compounds without a hit are left out; they make up all but 4.1% or so of the library.
SMILES,KCNQ1 pot,KCNK3 block,Cl transport mod,KCNK9 inh,KCNQ1 block,hERG rescue,KCC2 secondary,KCC2 bumet counter,KCC2 sec2,HEK counter1,KCC2 retest ouab,HEK counter2
O=C(Cc1ccc(-n2cccc2)cc1)NC1CCCCCC1,i,i,-4.2*,i,i,-13,0.0065,0.0044,?,0.0072,0.016,0.01
O=C(Cc1ccc(Br)cc1)Nc1cccc(S(=O)(=O)N2CCOCC2)c1,nt,i,nt,nt,nt,nt,nt,nt,nt,nt,nt,nt
COc1ccc(C(=O)C2CCCN(C(=O)c3cc(C4CC4)[nH]n3)C2)c(C)c1 (stereo not drawn),i,i,nt,i,i,-10,nt,nt,nt,nt,nt,nt
COc1ccc(C)cc1NC(=O)c1cc2c(s1)CCC2,i,i,-0.26,i,i,-4,nt,nt,nt,nt,nt,nt
Cc1ccc(S(=O)(=O)NCc2ccccc2)cc1C(=O)N(C)Cc1ccc(F)cc1,i,i,nt,i,i,-5,nt,nt,nt,nt,nt,nt
O=C(NC(=S)Nc1ccc(Cc2ccncc2)cc1)c1ccccc1F,i,i,0.83,i,i,-8,nt,nt,nt,nt,nt,nt
CC(NC(=O)c1ccc(C#N)cc1)C1CC2CCC1C2 (stereo not drawn),i,i,nt,i,i,-3,nt,nt,nt,nt,nt,nt
O=C(Nc1cccc(-n2cnnn2)c1)c1ccc(C(F)(F)F)cc1,nt,i,nt,nt,nt,nt,nt,nt,nt,nt,nt,nt
CSc1ccccc1C(=O)N(C)Cc1ccccc1,i,i,-1.4,i,i,-15,nt,nt,nt,nt,nt,nt
COc1ccc(-c2cc(CCCC(=O)NCCc3ccccc3)no2)cc1,i,i,-4.3*,i,i,-9,0.009,0.0067,?,0.007,0.016*,0.01
O=C(/C=C/c1ccco1)N1CCC(Cc2ccccc2)CC1,i,i,-4.9*,i,i,-7,0.007,0.005,0.021*,0.0074,0.014*,0.0099
Cc1ccc(Cl)cc1NC(=S)N/N=C/c1cccc2ccccc12,11*,i,30*,i,i,8.5*,0.0091,0.035*,0.033,?,0.028*,0.013
COc1ccc(C(=O)N2CCN(c3nc(C4CC4)nc4sc(C)c(C)c34)CC2)cc1,i,i,nt,i,i,-11,nt,nt,nt,nt,nt,nt
COc1ccc(/C=C/C(=O)NC(=S)NNC(=O)c2c(-c3ccccc3)noc2C)cc1,i,i,7.1*,i,i,-10,0.013*,0.037*,0.033,0.018*,?,0.012*
Cc1ccc(/C=N/n2c(-c3ccccc3)n[nH]c2=S)cc1,i,i,nt,i,i,-11,nt,nt,nt,nt,nt,nt
Cc1cc(C)cc(N2CC(C(=O)OCC(=O)Nc3cc(C)on3)CC2=O)c1 (stereo not drawn),i,i,nt,i,i,-3,nt,nt,nt,nt,nt,nt
Cc1ccc(-c2oc3ccccc3c(=O)c2O)cc1,i,i,106*,i,i,0,0.0099*,0.1*,0.081*,0.095*,0.097*,0.08*
CCCCOc1cccc(C2/C(=C(\O)c3ccc4c(c3)OCCO4)C(=O)C(=O)N2CCN2CCOCC2)c1 (stereo not drawn),i,i,nt,i,i,-4,nt,nt,nt,nt,nt,nt
CCOc1cccc(OCCOCCOc2ccccc2C(C)=O)c1,i,i,-0.1,i,i,-9,nt,nt,nt,nt,nt,nt
O=C(Cc1csc(Nc2nc(=S)[nH]c3ccccc23)n1)N1CCN(c2cccc(Cl)c2)CC1,i,i,25*,i,i,-14,?,0.075*,0.036,0.03*,0.053*,0.014*
Cc1cc(C(=O)NC(=S)Nc2ccccc2N2CCOCC2)ccc1[N+](=O)[O-],i,i,5.4*,i,i,1,0.0091,0.01*,0.03,?,?,?
O=C(Cn1cnc2c(NC(=O)OCc3ccccc3)ncnc21)NCCN1CCOCC1,nt,i,nt,nt,nt,nt,nt,nt,nt,nt,nt,nt
FC(F)(F)c1ccc(Cl)c(NC(=S)N/N=C/c2ccccc2Cl)c1,i,i,5.4*,i,i,4,0.01,0.034*,0.031,0.01*,?,0.0098
S=c1[nH]nc(-c2cccs2)n1/N=C/c1c(Cl)cccc1Cl,37*,i,34*,i,i,32*,0.019,0.042*,0.03,0.022*,0.029*,0.019*
CCOC(=O)/C(=C\C=C\c1ccccc1)NC(=O)c1ccccc1,i,i,-1.8,i,i,-8,nt,nt,nt,nt,nt,nt
SMILES,KCNQ1 pot,KCNK3 block,Cl transport mod,KCNK9 inh,KCNQ1 block,hERG rescue,KCC2 secondary,KCC2 bumet counter,KCC2 sec2,HEK counter1,KCC2 retest ouab,HEK counter2
O=C(Cc1ccccc1)N/N=C/c1ccc([N+](=O)[O-])s1,i,i,nt,i,i,-7,0.0078,?,0.031,?,0.02,?
Cc1ccc(NC(=O)c2ccc(S(=O)(=O)N(C)c3ccccc3)cc2)cc1S(=O)(=O)N1CCOCC1,nt,i,nt,nt,nt,nt,nt,nt,nt,nt,nt,nt
CCOC(=O)c1[nH]c2ccc(Br)cc2c1NC(=O)CCN1CCN(C(=O)OCC)CC1,i,i,nt,i,i,-16,nt,nt,nt,nt,nt,nt
Cn1c(C(=O)NCCN2CCN(c3ccccc3F)CC2)cc2c(=O)n(C)c3ccccc3c21,i,i,-4.7*,i,i,-18,0.005,0.0048,0.022*,0.0076,?,0.011
O=C(CSc1ncnc2sc3c(c12)CCCC3)c1ccco1,i,i,19*,i,i,-11,?,0.095*,0.038,?,0.055*,?
O=C(Nc1ccc(Cl)cc1)N1CCC(CO)(Cc2ccccc2)CC1,i,i,-3.2*,i,i,-1,0.0092,?,0.034,0.0081,?,0.011
Cc1ccc(-n2c(COc3cccc(C)c3)n[nH]c2=S)cc1,i,i,5.6*,i,i,2,0.0076,0.064*,0.034,0.016*,0.036*,0.021*
CC1(C)CC(C(CC(=O)O)c2ccccc2)CCO1 (stereo not drawn),i,i,nt,i,i,-4,nt,nt,nt,nt,nt,nt
